Experimental data: ChEMBL document CHEMBL4196021, “Targeting G-quadruplex DNA structures in the telomere and oncogene promoter regions by benzimidazole‒carbazole ligands” (Eur J Med Chem, 2018)
The source made the active and inactive calls. The rule behind the calls is not given here.

These compounds were tested on Quadruplex DNA (assay: Binding affinity to human c-Kit1 G-quadruplex DNA at 0.6 uM after 5 mins in presence of KCl by fluorescence spectroscopic method).
Type: nucleic-acid assay
How it was run: (§1)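 Fluorescence titration at 25 °C with 0.6 µM ligand in 10 mM Tris-HCl pH 7.4, 100 mM KCl, 0.1 mM EDTA. Preformed G4 DNA was added stepwise, with 5 min incubation before each spectrum. Excitation 330 nm; emission 350–550 nm, slit 5 nm.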

Structure (SMILES)	Activity
CCn1c2ccc(-c3nc4ccc(N5CCN(CCO)CC5)cc4[nH]3)cc2c2cc(-c3nc4ccc(N5CCN(CCO)CC5)cc4[nH]3)ccc21	Active

The compounds below were run on Quadruplex DNA (assay: Binding affinity to human c-Myc G-quadruplex DNA at 0.6 uM after 5 mins in presence of KCl by fluorescence spectroscopic method).
Type: nucleic-acid assay
How it was run: as §1

Structure (SMILES)	Activity
CCn1c2ccc(-c3nc4ccc(N5CCN(CCO)CC5)cc4[nH]3)cc2c2cc(-c3nc4ccc(N5CCN(CCO)CC5)cc4[nH]3)ccc21	Active

Each compound was assayed on Quadruplex DNA (assay: Binding affinity to human telomeric G-quadruplex DNA at 0.6 uM after 5 mins in presence of KCl by fluorescence spectroscopic method).
Type: nucleic-acid assay
How it was run: as §1

Structure (SMILES)	Activity
CCn1c2ccc(-c3nc4ccc(N5CCN(CCO)CC5)cc4[nH]3)cc2c2cc(-c3nc4ccc(N5CCN(CCO)CC5)cc4[nH]3)ccc21	Active

What follows are compounds tested on Quadruplex DNA (assay: Binding affinity to human Bcl2 G-quadruplex DNA at 0.6 uM after 5 mins in presence of KCl by fluorescence spectroscopic method).
Type: nucleic-acid assay
How it was run: as §1

Structure (SMILES)	Activity
CCn1c2ccc(-c3nc4ccc(N5CCN(CCO)CC5)cc4[nH]3)cc2c2cc(-c3nc4ccc(N5CCN(CCO)CC5)cc4[nH]3)ccc21	Active

These compounds were tested on Quadruplex DNA (assay: Binding affinity to human c-Kit2 G-quadruplex DNA at 0.6 uM after 5 mins in presence of KCl by fluorescence spectroscopic method).
Type: nucleic-acid assay
How it was run: as §1

Structure (SMILES)	Activity
CCn1c2ccc(-c3nc4ccc(N5CCN(CCO)CC5)cc4[nH]3)cc2c2cc(-c3nc4ccc(N5CCN(CCO)CC5)cc4[nH]3)ccc21	Active

These compounds were tested on Quadruplex DNA (assay: Binding affinity to human VEGF G-quadruplex DNA at 0.6 uM after 5 mins in presence of KCl by fluorescence spectroscopic method).
Type: nucleic-acid assay
How it was run: as §1

Structure (SMILES)	Activity
CCn1c2ccc(-c3nc4ccc(N5CCN(CCO)CC5)cc4[nH]3)cc2c2cc(-c3nc4ccc(N5CCN(CCO)CC5)cc4[nH]3)ccc21	Active

What follows are compounds tested on Quadruplex DNA (assay: Induction of conformational changes in human telomeric G-quadruplex DNA assessed as inversion from potassium ion stabilized hybrid type mixed parallel/antiparallel G-quadruplex to stable telomere parallel-stranded G-quadruplex after 5 mins in presence of KCl by CD spectroscopic method).
Type: nucleic-acid assay
How it was run: (§2)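 CD spectra of 5 µM G4 DNA in 10 mM Tris-HCl pH 7.4, 100 mM KCl, 0.1 mM EDTA, with or without ligand. Mixtures were heated 95 °C for 5 min and slowly cooled to room temperature. Recorded 200–400 nm at 25 °C, 100 nm/min, 2 s response, 1 cm cell; average of three scans.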

Structure (SMILES)	Activity
CCn1c2ccc(-c3nc4ccc(N5CCN(CCO)CC5)cc4[nH]3)cc2c2cc(-c3nc4ccc(N5CCN(CCO)CC5)cc4[nH]3)ccc21	Active

Each compound was assayed on Quadruplex DNA (assay: Induction of conformational changes in human Bcl2 G-quadruplex DNA assessed as inversion from potassium ion stabilized hybrid type mixed parallel/antiparallel G-quadruplex to stable telomere parallel-stranded G-quadruplex after 5 mins in presence of KCl by CD spectroscopic method).
Type: nucleic-acid assay
How it was run: as §2

Structure (SMILES)	Activity
CCn1c2ccc(-c3nc4ccc(N5CCN(CCO)CC5)cc4[nH]3)cc2c2cc(-c3nc4ccc(N5CCN(CCO)CC5)cc4[nH]3)ccc21	Active

These compounds were tested on Quadruplex DNA (assay: Binding affinity to human c-Myc G-quadruplex DNA assessed as stabilization of parallel stranded topology after 5 mins in presence of KCl by CD spectroscopic method).
Type: nucleic-acid assay
How it was run: as §2

Structure (SMILES)	Activity
CCn1c2ccc(-c3nc4ccc(N5CCN(CCO)CC5)cc4[nH]3)cc2c2cc(-c3nc4ccc(N5CCN(CCO)CC5)cc4[nH]3)ccc21	Active

Each compound was assayed on Quadruplex DNA (assay: Binding affinity to human c-Kit1 G-quadruplex DNA assessed as stabilization of parallel stranded topology after 5 mins in presence of KCl by CD spectroscopic method).
Type: nucleic-acid assay
How it was run: as §2

Structure (SMILES)	Activity
CCn1c2ccc(-c3nc4ccc(N5CCN(CCO)CC5)cc4[nH]3)cc2c2cc(-c3nc4ccc(N5CCN(CCO)CC5)cc4[nH]3)ccc21	Active

Each compound was assayed on Quadruplex DNA (assay: Binding affinity to human c-Kit2 G-quadruplex DNA assessed as stabilization of parallel stranded topology after 5 mins in presence of KCl by CD spectroscopic method).
Type: nucleic-acid assay
How it was run: as §2

Structure (SMILES)	Activity
CCn1c2ccc(-c3nc4ccc(N5CCN(CCO)CC5)cc4[nH]3)cc2c2cc(-c3nc4ccc(N5CCN(CCO)CC5)cc4[nH]3)ccc21	Active

What follows are compounds tested on Quadruplex DNA (assay: Binding affinity to human VEGF G-quadruplex DNA assessed as stabilization of parallel stranded topology after 5 mins in presence of KCl by CD spectroscopic method).
Type: nucleic-acid assay
How it was run: as §2

Structure (SMILES)	Activity
CCn1c2ccc(-c3nc4ccc(N5CCN(CCO)CC5)cc4[nH]3)cc2c2cc(-c3nc4ccc(N5CCN(CCO)CC5)cc4[nH]3)ccc21	Active

Each compound was assayed against Quadruplex DNA (assay: Displacement of thiazole orange from human telomeric G-quadruplex DNA after 5 mins in presence of KCl by fluorescence assay).
Type: nucleic-acid assay
How it was run: (§3)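 Thiazole orange displacement from a G4 DNA–TO complex (1 µM TO + 0.5 µM G4 DNA) in 10 mM Tris-HCl pH 7.4, 100 mM KCl, 0.1 mM EDTA. Ligand was added in increasing steps, with 5 min incubation each. Fluorescence read at ex 501/em 531 nm; % displacement = 100 − (Ft/F0 × 100). DC50 is the ligand concentration giving 50% displacement, read from plots; average of two independent experiments.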

Structure (SMILES)	DC50 [nM]
CCn1c2ccc(-c3nc4ccc(N5CCN(CCO)CC5)cc4[nH]3)cc2c2cc(-c3nc4ccc(N5CCN(CCO)CC5)cc4[nH]3)ccc21	2790

What follows are compounds tested against Quadruplex DNA (assay: Displacement of thiazole orange from human c-Myc G-quadruplex DNA after 5 mins in presence of KCl by fluorescence assay).
Type: nucleic-acid assay
How it was run: as §3

Structure (SMILES)	DC50 [nM]
CCn1c2ccc(-c3nc4ccc(N5CCN(CCO)CC5)cc4[nH]3)cc2c2cc(-c3nc4ccc(N5CCN(CCO)CC5)cc4[nH]3)ccc21	1630

The compounds below were run against Quadruplex DNA (assay: Displacement of thiazole orange from human Bcl2 G-quadruplex DNA after 5 mins in presence of KCl by fluorescence assay).
Type: nucleic-acid assay
How it was run: as §3

Structure (SMILES)	DC50 [nM]
CCn1c2ccc(-c3nc4ccc(N5CCN(CCO)CC5)cc4[nH]3)cc2c2cc(-c3nc4ccc(N5CCN(CCO)CC5)cc4[nH]3)ccc21	2860

These compounds were tested against Quadruplex DNA (assay: Displacement of thiazole orange from human c-Kit1 G-quadruplex DNA after 5 mins in presence of KCl by fluorescence assay).
Type: nucleic-acid assay
How it was run: as §3

Structure (SMILES)	DC50 [nM]
CCn1c2ccc(-c3nc4ccc(N5CCN(CCO)CC5)cc4[nH]3)cc2c2cc(-c3nc4ccc(N5CCN(CCO)CC5)cc4[nH]3)ccc21	1620

Each compound was assayed against Quadruplex DNA (assay: Displacement of thiazole orange from human c-Kit2 G-quadruplex DNA after 5 mins in presence of KCl by fluorescence assay).
Type: nucleic-acid assay
How it was run: as §3

Structure (SMILES)	DC50 [nM]
CCn1c2ccc(-c3nc4ccc(N5CCN(CCO)CC5)cc4[nH]3)cc2c2cc(-c3nc4ccc(N5CCN(CCO)CC5)cc4[nH]3)ccc21	1340

These compounds were tested against Quadruplex DNA (assay: Displacement of thiazole orange from human VEGF G-quadruplex DNA after 5 mins in presence of KCl by fluorescence assay).
Type: nucleic-acid assay
How it was run: as §3

Structure (SMILES)	DC50 [nM]
CCn1c2ccc(-c3nc4ccc(N5CCN(CCO)CC5)cc4[nH]3)cc2c2cc(-c3nc4ccc(N5CCN(CCO)CC5)cc4[nH]3)ccc21	1420

What follows are compounds tested on Calf thymus DNA (assay: Displacement of thiazole orange from calf thymus duplex DNA after 5 mins in presence of KCl by fluorescence assay).
Type: nucleic-acid assay, Bos taurus

Structure (SMILES)	DC50 [nM]
CCn1c2ccc(-c3nc4ccc(N5CCN(CCO)CC5)cc4[nH]3)cc2c2cc(-c3nc4ccc(N5CCN(CCO)CC5)cc4[nH]3)ccc21	5280

What follows are compounds tested on Quadruplex DNA (assay: Binding affinity to human telomeric G-quadruplex DNA assessed as change in melting temperature in presence of KCl by CD spectroscopic method).
Type: nucleic-acid assay
How it was run: (§4)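 CD melting of 5 µM G4 DNA in 10 mM Tris-HCl pH 7.4, 25 mM KCl, 0.1 mM EDTA. Ligand was present during folding (heating, slow cooling). Spectra 200–400 nm over 20–96 °C in 2 °C steps, buffer blank subtracted. Tm was taken from normalized ellipticity at the positive maximum (262 nm for promoter G4s). ΔTm = ligand-bound minus DNA alone; average of two independent experiments.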

Structure (SMILES)	ΔTm [°C]
CCn1c2ccc(-c3nc4ccc(N5CCN(CCO)CC5)cc4[nH]3)cc2c2cc(-c3nc4ccc(N5CCN(CCO)CC5)cc4[nH]3)ccc21	9.74

These compounds were tested on Quadruplex DNA (assay: Binding affinity to human c-Myc G-quadruplex DNA assessed as change in melting temperature in presence of KCl by CD spectroscopic method).
Type: nucleic-acid assay
How it was run: as §4

Structure (SMILES)	ΔTm [°C]
CCn1c2ccc(-c3nc4ccc(N5CCN(CCO)CC5)cc4[nH]3)cc2c2cc(-c3nc4ccc(N5CCN(CCO)CC5)cc4[nH]3)ccc21	8.63

The compounds below were run on Quadruplex DNA (assay: Binding affinity to human Bcl2 G-quadruplex DNA assessed as change in melting temperature in presence of KCl by CD spectroscopic method).
Type: nucleic-acid assay
How it was run: as §4

Structure (SMILES)	ΔTm [°C]
CCn1c2ccc(-c3nc4ccc(N5CCN(CCO)CC5)cc4[nH]3)cc2c2cc(-c3nc4ccc(N5CCN(CCO)CC5)cc4[nH]3)ccc21	6.53

What follows are compounds tested on Quadruplex DNA (assay: Binding affinity to human c-Kit1 G-quadruplex DNA assessed as change in melting temperature in presence of KCl by CD spectroscopic method).
Type: nucleic-acid assay
How it was run: as §4

Structure (SMILES)	ΔTm [°C]
CCn1c2ccc(-c3nc4ccc(N5CCN(CCO)CC5)cc4[nH]3)cc2c2cc(-c3nc4ccc(N5CCN(CCO)CC5)cc4[nH]3)ccc21	13.2

These compounds were tested on Quadruplex DNA (assay: Binding affinity to human c-Kit2 G-quadruplex DNA assessed as change in melting temperature in presence of KCl by CD spectroscopic method).
Type: nucleic-acid assay
How it was run: as §4

Structure (SMILES)	ΔTm [°C]
CCn1c2ccc(-c3nc4ccc(N5CCN(CCO)CC5)cc4[nH]3)cc2c2cc(-c3nc4ccc(N5CCN(CCO)CC5)cc4[nH]3)ccc21	17

These compounds were tested on Quadruplex DNA (assay: Binding affinity to human VEGF G-quadruplex DNA assessed as change in melting temperature in presence of KCl by CD spectroscopic method).
Type: nucleic-acid assay
How it was run: as §4

Structure (SMILES)	ΔTm [°C]
CCn1c2ccc(-c3nc4ccc(N5CCN(CCO)CC5)cc4[nH]3)cc2c2cc(-c3nc4ccc(N5CCN(CCO)CC5)cc4[nH]3)ccc21	12.8

What follows are compounds tested on Quadruplex DNA (assay: Binding affinity to human 77-mer c-Myc G-quadruplex DNA assessed as inhibition of Taq DNA polymerase-mediated DNA synthesis by measuring generation of premature chain termination products using 32P-labeled primer after 30 mins by polymerase stop assay).
Type: nucleic-acid assay
How it was run: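 Template of 10 nM single-stranded 77-mer c-MYC with the G-quadruplex-forming sequence, annealed to 32P-labeled plus cold primer (15 nM) in Tris-HCl pH 7.4 with 5 mM KCl. Annealing was 95 °C for 5 min then slow cooling, with ligand added before annealing. Extension with Taq polymerase (5 mM MgCl2, 0.5 mM DTT, 0.2 mM dNTPs) ran 30 min at 48 or 40 °C. Products were resolved on 15% urea denaturing PAGE and read by phosphorimaging.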

Structure (SMILES)	Activity
CCn1c2ccc(-c3nc4ccc(N5CCN(CCO)CC5)cc4[nH]3)cc2c2cc(-c3nc4ccc(N5CCN(CCO)CC5)cc4[nH]3)ccc21	Dose-dependent effect
